Test results published in ChEMBL document CHEMBL5576142, “Exploring 2-Sulfonylpyrimidine Warheads as Acrylamide Surrogates for Targeted Covalent Inhibition: A BTK Story” (J Med Chem, 2024).
Active and inactive are the calls of the source. The calls are words filed in the database; no cut-off is given here.

Tests used:
[1] = target: T1, Tyrosine-protein kinase BTK (Homo sapiens, UniProt Q06187); assay: Covalent inhibition of full-length BTK (unknown origin) expressed in Escherichia coli BL21 (DE3) at 100 nM incubated for 1 hr in presence of ATP by ADP-Glo kinase assay relative to control
T1 sequence (Q06187 whole entry): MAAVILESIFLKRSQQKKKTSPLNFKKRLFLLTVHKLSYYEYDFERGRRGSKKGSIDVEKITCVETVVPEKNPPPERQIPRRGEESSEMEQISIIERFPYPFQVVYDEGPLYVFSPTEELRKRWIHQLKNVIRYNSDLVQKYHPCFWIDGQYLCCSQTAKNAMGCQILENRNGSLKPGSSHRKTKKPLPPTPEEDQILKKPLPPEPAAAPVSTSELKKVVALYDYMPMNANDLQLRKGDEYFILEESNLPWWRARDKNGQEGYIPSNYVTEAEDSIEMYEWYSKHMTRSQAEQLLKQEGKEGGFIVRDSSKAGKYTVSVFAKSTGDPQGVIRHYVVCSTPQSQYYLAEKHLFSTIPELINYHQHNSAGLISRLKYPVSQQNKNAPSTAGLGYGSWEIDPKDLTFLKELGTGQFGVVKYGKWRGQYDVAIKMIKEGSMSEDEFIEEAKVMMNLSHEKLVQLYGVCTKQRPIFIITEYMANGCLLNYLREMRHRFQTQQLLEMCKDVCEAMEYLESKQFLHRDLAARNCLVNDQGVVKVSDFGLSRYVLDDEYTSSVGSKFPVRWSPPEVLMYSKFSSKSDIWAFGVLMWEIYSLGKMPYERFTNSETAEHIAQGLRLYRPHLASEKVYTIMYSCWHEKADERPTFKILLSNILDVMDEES

[2] = tested on: Epidermal growth factor receptor (Homo sapiens), P00533 [T790M]; assay: Inhibition of EGFR T790M mutant (unknown origin) expressed in expressed in Escherichia coli BL21 at 1 uM incubated for 1 hr by Eurofins-KinomeScan assay relative to control
[3] = Stability in human plasma assessed as parent compound remaining incubated for 3 hrs by UPLC-MS analysis; type: ADME, cell-free; details: read-out: Stability
[4] = target: T1, Tyrosine-protein kinase BTK; details: OCILY7, dose 500.0 nM, time 1.0 hrs
[5] = target: T1, Tyrosine-protein kinase BTK; details: OCILY7, dose 500.0 nM, time 1.0 hrs; remark: listed apart in the source
[6] = target: T1, Tyrosine-protein kinase BTK; details: OCILY7, dose 500.0 nM, time 1.0 hrs; remark: listed apart in the source
[7] = tested on: Epidermal growth factor receptor (Homo sapiens), P00533 [G719C]; assay: Inhibition of EGFR G719C mutant (unknown origin) expressed in expressed in Escherichia coli BL21 at 1 uM incubated for 1 hr by Eurofins-KinomeScan assay relative to control
Chain of Epidermal growth factor receptor (Homo sapiens), P00533 [G719C] (P00533 whole entry G719C): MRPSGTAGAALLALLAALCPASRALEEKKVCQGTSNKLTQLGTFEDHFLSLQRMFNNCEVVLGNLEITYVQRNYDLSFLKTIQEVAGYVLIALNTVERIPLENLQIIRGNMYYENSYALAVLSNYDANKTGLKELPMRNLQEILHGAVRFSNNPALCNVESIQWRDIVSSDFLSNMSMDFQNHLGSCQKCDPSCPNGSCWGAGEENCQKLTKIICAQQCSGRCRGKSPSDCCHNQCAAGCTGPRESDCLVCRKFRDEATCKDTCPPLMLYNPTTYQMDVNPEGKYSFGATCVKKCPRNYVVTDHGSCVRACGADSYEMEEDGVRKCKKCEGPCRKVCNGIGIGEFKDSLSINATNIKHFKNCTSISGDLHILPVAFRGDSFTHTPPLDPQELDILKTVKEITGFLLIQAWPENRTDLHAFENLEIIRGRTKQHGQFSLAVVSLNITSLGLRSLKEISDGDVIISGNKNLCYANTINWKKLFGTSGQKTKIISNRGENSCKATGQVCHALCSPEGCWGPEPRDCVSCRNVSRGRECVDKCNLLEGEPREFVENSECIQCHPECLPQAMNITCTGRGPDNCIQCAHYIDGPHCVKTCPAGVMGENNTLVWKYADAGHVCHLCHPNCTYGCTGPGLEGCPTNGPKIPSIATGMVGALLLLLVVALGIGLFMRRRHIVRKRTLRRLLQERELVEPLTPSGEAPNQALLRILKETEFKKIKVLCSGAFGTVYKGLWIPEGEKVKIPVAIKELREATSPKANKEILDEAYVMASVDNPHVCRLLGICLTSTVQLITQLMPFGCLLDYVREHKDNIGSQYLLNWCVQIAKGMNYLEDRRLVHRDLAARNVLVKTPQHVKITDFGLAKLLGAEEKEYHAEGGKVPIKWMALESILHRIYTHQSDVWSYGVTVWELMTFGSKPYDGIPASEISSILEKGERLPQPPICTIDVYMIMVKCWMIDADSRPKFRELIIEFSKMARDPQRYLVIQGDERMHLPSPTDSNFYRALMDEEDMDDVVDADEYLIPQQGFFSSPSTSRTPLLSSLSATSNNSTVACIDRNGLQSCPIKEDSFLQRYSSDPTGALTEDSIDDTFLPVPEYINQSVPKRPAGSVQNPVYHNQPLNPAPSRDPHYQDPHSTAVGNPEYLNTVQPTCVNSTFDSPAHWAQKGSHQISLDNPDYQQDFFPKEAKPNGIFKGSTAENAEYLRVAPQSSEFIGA

[8] = target: T1, Tyrosine-protein kinase BTK; details: OCILY7, dose 500.0 nM, time 1.0 hrs; remark: listed apart in the source
[9] = tested on: Epidermal growth factor receptor (Homo sapiens), P00533 [G719S]; assay: Inhibition of EGFR G719S mutant (unknown origin) expressed in expressed in Escherichia coli BL21 at 1 uM incubated for 1 hr by Eurofins-KinomeScan assay relative to control
Chain of Epidermal growth factor receptor (Homo sapiens), P00533 [G719S] (P00533 whole entry G719S): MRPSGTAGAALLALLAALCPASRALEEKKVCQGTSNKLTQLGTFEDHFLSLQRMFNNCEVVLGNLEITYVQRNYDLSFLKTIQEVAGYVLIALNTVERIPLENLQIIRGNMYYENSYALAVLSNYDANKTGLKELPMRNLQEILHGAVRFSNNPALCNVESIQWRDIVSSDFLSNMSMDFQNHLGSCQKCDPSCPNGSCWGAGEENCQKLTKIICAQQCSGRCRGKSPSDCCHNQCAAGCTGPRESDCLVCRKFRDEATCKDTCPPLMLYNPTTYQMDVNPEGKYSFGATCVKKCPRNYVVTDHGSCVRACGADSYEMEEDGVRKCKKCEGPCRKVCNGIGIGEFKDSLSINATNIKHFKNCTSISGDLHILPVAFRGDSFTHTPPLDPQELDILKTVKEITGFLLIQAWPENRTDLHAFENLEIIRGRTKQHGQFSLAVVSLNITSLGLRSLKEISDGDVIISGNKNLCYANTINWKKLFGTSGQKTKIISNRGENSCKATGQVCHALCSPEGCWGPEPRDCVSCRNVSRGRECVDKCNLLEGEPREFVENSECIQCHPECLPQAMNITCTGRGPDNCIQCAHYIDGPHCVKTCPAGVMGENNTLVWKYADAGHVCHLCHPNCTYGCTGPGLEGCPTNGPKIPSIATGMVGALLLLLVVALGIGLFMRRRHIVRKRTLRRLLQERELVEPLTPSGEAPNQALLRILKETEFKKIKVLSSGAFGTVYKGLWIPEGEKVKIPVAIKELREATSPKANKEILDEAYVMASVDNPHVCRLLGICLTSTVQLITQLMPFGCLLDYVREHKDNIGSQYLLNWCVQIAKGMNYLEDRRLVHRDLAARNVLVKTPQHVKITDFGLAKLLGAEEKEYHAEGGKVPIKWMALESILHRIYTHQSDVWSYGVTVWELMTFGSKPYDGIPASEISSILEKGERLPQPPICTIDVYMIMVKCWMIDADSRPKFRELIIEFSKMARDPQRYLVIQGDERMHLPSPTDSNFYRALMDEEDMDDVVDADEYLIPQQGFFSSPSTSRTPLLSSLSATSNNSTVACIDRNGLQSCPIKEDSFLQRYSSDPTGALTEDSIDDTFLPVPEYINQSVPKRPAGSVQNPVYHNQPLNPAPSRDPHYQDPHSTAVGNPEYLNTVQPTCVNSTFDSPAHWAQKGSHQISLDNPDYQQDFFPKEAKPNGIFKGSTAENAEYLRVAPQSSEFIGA

[10] = tested on: Epidermal growth factor receptor (Homo sapiens), P00533 [L861Q]; assay: Inhibition of EGFR L861Q mutant (unknown origin) expressed in expressed in Escherichia coli BL21 at 1 uM incubated for 1 hr by Eurofins-KinomeScan assay relative to control
Chain of Epidermal growth factor receptor (Homo sapiens), P00533 [L861Q] (P00533 whole entry L861Q): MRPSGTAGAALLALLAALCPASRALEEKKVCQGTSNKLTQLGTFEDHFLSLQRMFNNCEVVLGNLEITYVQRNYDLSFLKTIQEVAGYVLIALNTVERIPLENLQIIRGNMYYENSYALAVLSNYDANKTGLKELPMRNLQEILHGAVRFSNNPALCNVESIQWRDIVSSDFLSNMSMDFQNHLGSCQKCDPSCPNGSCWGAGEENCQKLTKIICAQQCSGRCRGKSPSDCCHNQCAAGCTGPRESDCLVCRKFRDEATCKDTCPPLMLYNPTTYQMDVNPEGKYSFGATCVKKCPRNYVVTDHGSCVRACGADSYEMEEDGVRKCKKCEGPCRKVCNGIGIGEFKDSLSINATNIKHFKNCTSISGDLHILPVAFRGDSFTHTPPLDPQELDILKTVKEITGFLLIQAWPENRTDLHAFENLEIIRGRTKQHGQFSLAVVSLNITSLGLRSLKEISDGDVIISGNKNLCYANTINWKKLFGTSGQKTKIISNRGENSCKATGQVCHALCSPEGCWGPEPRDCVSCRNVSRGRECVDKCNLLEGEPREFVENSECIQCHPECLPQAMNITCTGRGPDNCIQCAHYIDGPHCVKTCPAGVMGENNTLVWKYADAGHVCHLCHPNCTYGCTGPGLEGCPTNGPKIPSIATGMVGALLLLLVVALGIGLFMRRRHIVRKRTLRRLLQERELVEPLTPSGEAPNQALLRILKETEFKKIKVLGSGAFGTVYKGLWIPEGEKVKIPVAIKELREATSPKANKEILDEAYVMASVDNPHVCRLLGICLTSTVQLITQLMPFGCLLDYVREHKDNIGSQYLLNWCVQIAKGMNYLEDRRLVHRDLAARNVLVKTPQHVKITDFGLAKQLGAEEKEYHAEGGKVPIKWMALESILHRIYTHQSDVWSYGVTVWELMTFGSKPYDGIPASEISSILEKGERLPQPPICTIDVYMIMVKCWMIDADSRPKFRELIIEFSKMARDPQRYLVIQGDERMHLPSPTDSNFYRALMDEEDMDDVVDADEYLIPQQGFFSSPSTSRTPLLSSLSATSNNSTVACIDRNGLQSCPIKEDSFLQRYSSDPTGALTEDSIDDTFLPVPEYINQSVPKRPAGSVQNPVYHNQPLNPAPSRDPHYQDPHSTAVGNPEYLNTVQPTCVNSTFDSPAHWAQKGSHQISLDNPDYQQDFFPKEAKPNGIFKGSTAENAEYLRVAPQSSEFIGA

[11] = target: T1, Tyrosine-protein kinase BTK; assay: Inhibition of BTK in anti-IgM induced human OCILY7 cells assessed as increase in calcium flux at 250 nM incubated for […] followed by anti-IgM and Pluronic F127 stimulation measured after […] by Fluo-3 AM based flow cytometry; type: cell-based; details: time 5.0 hrs
[12] = target: T1, Tyrosine-protein kinase BTK
[13] = target: T1, Tyrosine-protein kinase BTK; details: OCILY7, dose 500.0 nM, time 1.0 hrs; remark: listed apart in the source
TMD8 [14] = assay: Downregulation of IL-10 gene expression in human TMD8 cells at 1 uM incubated for 8 hrs by RNA-sequencing analysis; type: functional, cell-based
In short: (§1)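 TMD8 cells (RPMI-1640, 10% FBS, penicillin/streptomycin, 2 mM glutamine) exposed to compound or DMSO vehicle for 8 h; total RNA extracted for RNA-seq. Differential expression versus DMSO scored at FDR < 0.01 with log2 fold change beyond ±0.5.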

TMD8 [15] = assay: Downregulation of LTA gene expression in human TMD8 cells at 1 uM incubated for 8 hrs by RNA-sequencing analysis; type: functional, cell-based; in short: as §1
TMD8 [16] = assay: Downregulation of NR4A1 gene expression in human TMD8 cells at 1 uM incubated for 8 hrs by RNA-sequencing analysis; type: functional, cell-based; in short: as §1
TMD8 [17] = assay: Downregulation of CD83 gene expression in human TMD8 cells at 1 uM incubated for 8 hrs by RNA-sequencing analysis; type: functional, cell-based; in short: as §1
TMD8 [18] = assay: Downregulation of EGR2 gene expression in human TMD8 cells at 1 uM incubated for 8 hrs by RNA-sequencing analysis; type: functional, cell-based; in short: as §1
TMD8 [19] = assay: Downregulation of NFKBID gene expression in human TMD8 cells at 1 uM incubated for 8 hrs by RNA-sequencing analysis; type: functional, cell-based; in short: as §1
TMD8 [20] = assay: Induction of apoptosis in human TMD8 cells assessed as late apoptotic cells at 10 nM incubated for 72 hrs by Annexin-V/PI staining based flow cytometry (reference value: 25.4 %); type: functional
TMD8 [21] = assay: Induction of necroptosis in human TMD8 cells assessed as upregulation of TRPM7 gene expression at 1 uM incubated for 8 hrs by RNA-sequencing analysis; type: functional, cell-based
In short: (§2)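 TMD8 cells (RPMI-1640, 10% FBS, glutamine) exposed to compound at 1 μM or DMSO for 8 h. Total RNA extracted and analysed by RNA-seq. Differential expression called against DMSO at FDR < 0.01 with |log2FC| > 0.5.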

TMD8 [22] = assay: Induction of apoptosis in human TMD8 cells assessed as early apoptotic cells at 1000 nM incubated for 72 hrs by Annexin-V/PI staining based flow cytometry (reference value: 4.8 %); type: functional
TMD8 [23] = assay: Downregulation of CYP1A1 gene expression in human TMD8 cells at 1 uM incubated for 8 hrs by RNA-sequencing analysis; type: functional, cell-based; in short: as §2
TMD8 [24] = assay: Induction of pyroptosis in human TMD8 cells assessed as upregulation of TLR4 gene expression at 1 uM incubated for 8 hrs by RNA-sequencing analysis; type: functional, cell-based; in short: as §2
TMD8 [25] = assay: Induction of apoptosis in human TMD8 cells assessed as necrotic cells at 1000 nM incubated for 72 hrs by Annexin-V/PI staining based flow cytometry (reference value: 3 %); type: functional
TMD8 [26] = assay: Induction of apoptosis in human TMD8 cells assessed as late apoptotic cells at 100 nM incubated for 72 hrs by Annexin-V/PI staining based flow cytometry (reference value: 25.4 %); type: functional
TMD8 [27] = assay: Induction of necroptosis in human TMD8 cells assessed as upregulation of TLR4 gene expression at 1 uM incubated for 8 hrs by RNA-sequencing analysis; type: functional, cell-based; in short: as §2
TMD8 [28] = assay: Induction of necroptosis in human TMD8 cells assessed as upregulation of RIPK1 gene expression at 1 uM incubated for 8 hrs by RNA-sequencing analysis; type: functional, cell-based; in short: as §2
[29] = GSH reactivity in PBS buffer at pH 7.4 assessed as pseudo-first order rate constant incubated upto 6 hrs at 20 degreeC by LC-MS analysis; type: physicochemical; details: pH 7.4, 6 h
In short: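 Compound at 100 μM with 1 mM GSH (10 equiv) in PBS pH 7.4, containing 100 μM 4-hydroxybenzoic acid as internal standard and 5% v/v DMSO, held at 20 °C. LC-MS traces taken every 10 min. Normalized integrals plotted against time to give a pseudo-first-order rate constant. Run in triplicate.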

TMD8 [30] = assay: Induction of necroptosis in human TMD8 cells assessed as upregulation of TNFSF10 gene expression at 1 uM incubated for 8 hrs by RNA-sequencing analysis; type: functional, cell-based; in short: as §2
TMD8 [31] = assay: Induction of pyroptosis in human TMD8 cells assessed as upregulation of NLRP7 gene expression at 1 uM incubated for 8 hrs by RNA-sequencing analysis; type: functional, cell-based; in short: as §2
TMD8 [32] = assay: Induction of apoptosis in human TMD8 cells assessed as viable cells at 1000 nM incubated for 72 hrs by Annexin-V/PI staining based flow cytometry (reference value: 66 %); type: functional; details: read-out: Activity
TMD8 [33] = assay: Induction of pyroptosis in human TMD8 cells assessed as upregulation of TLR8 gene expression at 1 uM incubated for 8 hrs by RNA-sequencing analysis; type: functional, cell-based; in short: as §2
[34] = target: T1, Tyrosine-protein kinase BTK; assay: Inhibition of NanoLuc fused BTK (unknown origin) transiently transfected in HEK293 cells incubated for 1 hr by NanoBRET assay; type: cell-based
TMD8 [35] = assay: Induction of apoptosis in human TMD8 cells assessed as necrotic cells at 100 nM incubated for 72 hrs by Annexin-V/PI staining based flow cytometry (reference value: 3 %); type: functional
TMD8 [36] = assay: Induction of apoptosis in human TMD8 cells assessed as necrotic cells at 10 nM incubated for 72 hrs by Annexin-V/PI staining based flow cytometry (reference value: 3 %); type: functional
TMD8 [37] = assay: Induction of apoptosis in human TMD8 cells assessed as early apoptotic cells at 10 nM incubated for 72 hrs by Annexin-V/PI staining based flow cytometry (reference value: 4.8 %); type: functional

SMILES	inhibition [1] [%]	inhibition [2]	inhibition [4]	inhibition [5]	inhibition [6]	inhibition [7]	inhibition [8]	inhibition [9]	inhibition [10]	further results
CCCCS(=O)(=O)c1ncc(C(=O)N2CCC[C@H](n3nc(-c4ccc(Oc5ccccc5)cc4)c4c(N)ncnc43)C2)cn1	40									
CCOC(=O)c1cnc(S(C)(=O)=O)nc1N1CCC[C@H](n2nc(-c3ccc(Oc4ccccc4)cc3)c3c(N)ncnc32)C1	> 95	Active	Active	inactive	inactive	Active	inactive	Active	Active	remaining at 3 h [3]: 22%
Cc1cnc(S(C)(=O)=O)nc1N1CCC[C@H](n2nc(-c3ccc(Oc4ccccc4)cc3)c3c(N)ncnc32)C1		Active	Active	inactive	inactive	Active	inactive	Active	Active	inhibition [11]: Active; Kinact [12]: 0.007 s⁻¹; inhibition [13]: inactive
C=CC(=O)N1CCC[C@@H](n2nc(-c3ccc(Oc4ccccc4)cc3)c3c(N)ncnc32)C1										Activity (TMD8 [14]): Active; Activity (TMD8 [15]): Active; Activity (TMD8 [16]): Active; Activity (TMD8 [17]): Active; Activity (TMD8 [18]): Active; Activity (TMD8 [19]): Active
CS(=O)(=O)c1ncc(Cl)c(C(=O)N2CCC[C@H](n3nc(-c4ccc(Oc5ccccc5)cc4)c4c(N)ncnc43)C2)n1	80									
Nc1ncnc2c1c(-c1ccc(Oc3ccccc3)cc1)nn2[C@H]1CCCN(C(=O)c2cnc(S(=O)(=O)c3ccccc3)nc2)C1	40									
CCCCS(=O)(=O)c1nccc(C(=O)N2CCC[C@H](n3nc(-c4ccc(Oc5ccccc5)cc4)c4c(N)ncnc43)C2)n1	40									
CNC(=O)c1cnc(S(C)(=O)=O)nc1N1CCC[C@H](n2nc(-c3ccc(Oc4ccccc4)cc3)c3c(N)ncnc32)C1		Active	Active	inactive	inactive	Active	inactive	Active	Active	inhibition [11]: Active; Activity (TMD8 [20]): 26.6%; Activity (TMD8 [21]): Active; Activity (TMD8 [22]): 14.5%; Activity (TMD8 [23]): Active; inhibition [13]: inactive; Activity (TMD8 [24]): Active; Activity (TMD8 [25]): 4.5%; Activity (TMD8 [26]): 53%; Activity (TMD8 [27]): Active; Activity (TMD8 [28]): Active; K [29]: 47 10^-5/s; Activity (TMD8 [30]): Active; Activity (TMD8 [31]): Active; viability at 1 µM (TMD8 [32]): 14.7%; Activity (TMD8 [33]): Active; IC50 [34]: 0.6 nM; Activity (TMD8 [35]): 4.6%; Activity (TMD8 [36]): 3.9%; Activity (TMD8 [37]): 3.4%
CS(=O)(=O)c1nccc(C(=O)N2CCC[C@H](n3nc(-c4ccc(Oc5ccccc5)cc4)c4c(N)ncnc43)C2)n1	80									
COC(=O)c1cnc(S(C)(=O)=O)nc1N1CCC[C@H](n2nc(-c3ccc(Oc4ccccc4)cc3)c3c(N)ncnc32)C1		Active	Active	inactive	inactive	Active	inactive	Active	Active	
CS(=O)(=O)c1ncc(C(=O)N2CCC[C@H](n3nc(-c4ccc(Oc5ccccc5)cc4)c4c(N)ncnc43)C2)cn1	80									
